Source: ChEMBL document CHEMBL2010801, “Semisynthesis and antimicrobial activity of novel guttiferone-A derivatives” (Bioorg Med Chem, 2012)
Values after ≈ are worked out from the molar mass of the structure shown. Active and inactive are the calls of the source. The calls are words filed in the database; no cut-off is given here.

Key:
Nakaseomyces glabratus = assay: Antifungal activity against Candida glabrata ATCC 90030 after 24 hrs by broth microdilution method; type: functional
Method in brief: (§1)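 Broth microdilution in microplates with a serial dilution series of compounds. Amphotericin B served as the fungicidal control and fluconazole as the fungistatic control. Yeast plates were incubated at 37 °C for 24 h.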

Pichia kudriavzevii = assay: Antifungal activity against Candida krusei ATCC 6258 after 24 hrs by broth microdilution method; type: functional; method in brief: as §1
Candida albicans = assay: Antifungal activity against Candida albicans ATCC 09548 after 24 hrs by broth microdilution method; type: functional; method in brief: as §1
Candida parapsilosis = assay: Antifungal activity against Candida parapsilosis ATCC 69548 after 24 hrs by broth microdilution method; type: functional; method in brief: as §1
Cryptococcus neoformans = assay: Antifungal activity against Cryptococcus neoformans ATCC 90012 after 24 hrs by broth microdilution method; type: functional; settings: for MIC: read-out: MIC100; method in brief: as §1
Candida tropicalis = assay: Antifungal activity against Candida tropicalis ATCC 750 after 24 hrs by broth microdilution method; type: functional; method in brief: as §1
Proteus mirabilis = assay: Antimicrobial activity against Proteus mirabilis ATCC 25933 after 24 hrs by broth microdilution method; type: functional
Method in brief: (§2)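 Microplate broth microdilution with a serial dilution series of compounds, using chloramphenicol as the antibacterial control. Bacterial plates were incubated at 35 °C for 24 h.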

Pseudomonas aeruginosa = assay: Antimicrobial activity against Pseudomonas aeruginosa ATCC 9027 after 24 hrs by broth microdilution method; type: functional; method in brief: as §2
Bacillus cereus = assay: Antimicrobial activity against Bacillus cereus ATCC 11778 after 24 hrs by broth microdilution method; type: functional; settings: for MIC: read-out: MIC100; method in brief: as §2
Staphylococcus aureus [1] = assay: Antimicrobial activity against Staphylococcus aureus ATCC 6538 after 24 hrs by broth microdilution method; type: functional; settings: for MIC50 / MIC: ATCC 6538, 24 h; for MIC: read-out: MIC100; method in brief: as §2
Salmonella typhimurium = assay: Antimicrobial activity against Salmonella typhimurium ATCC 14028 after 24 hrs by broth microdilution method; type: functional, Salmonella enterica subsp. enterica serovar Typhimurium; method in brief: as §2
Escherichia coli = assay: Antimicrobial activity against Escherichia coli ATCC 25922 after 24 hrs by broth microdilution method; type: functional; method in brief: as §2
[2] = Cytotoxicity against human PBMC after 48 hrs by MTT assay; type: cell-based; settings: PBMC (peripheral blood mononuclear cells)
Method in brief: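 Normal human PBMC from healthy volunteers were isolated by Ficoll-Hypaque density gradient and seeded at 2.4 × 10⁶ cells/mL. Compounds were added at 100 to 0.06 and cells held 48 h at 37 °C, 5% CO₂. MTT was then added for 4 h, formazan dissolved in DMSO and A560 read. Untreated cells were taken as 100% viability. CC50 was obtained by linear regression.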

Nannizzia gypsea = assay: Antifungal activity against Microsporum gypseum after 48 hrs by broth microdilution method; type: functional
Method in brief: (§3)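 Broth microdilution against filamentous fungi with serially diluted compounds. Amphotericin B (fungicidal) and fluconazole (fungistatic) were run as controls. Plates were incubated at 30 °C for 48 h.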

[3] = tested on: Staphylococcus epidermidis; assay: Antimicrobial activity against Staphylococcus epidermidis ATCC 12228 after 24 hrs by broth microdilution method; type: functional; method in brief: as §2
Trichophyton tonsurans = assay: Antifungal activity against Trichophyton tonsurans after 48 hrs by broth microdilution method; type: functional; settings: for MIC: read-out: MIC100; method in brief: as §3
Staphylococcus aureus [4] = assay: Ratio of MIC100 for chloramphenicol to MIC100 of compound for Staphylococcus aureus ATCC 6538 after 24 hrs by broth microdilution method; type: functional
[5] = ATCC 90012, 24 h, read-out: MIC50
[6] = Salmonella enterica, ATCC 14028, 24 h
[7] = Salmonella enterica subsp. enterica serovar Typhimurium
[8] = Salmonella enterica, ATCC 14028, 24 h, read-out: MIC50

SMILES	MIC100 (Nakaseomyces glabratus)	MIC100 (Pichia kudriavzevii)	MIC100 (Candida albicans)	MIC100 (Candida parapsilosis)	MIC (Bacillus cereus; ATCC 11778, 24 h) [µM]	MIC50 (Staphylococcus aureus [1]; read-out: MIC50) [µM]	MIC50 (Escherichia coli; ATCC 25922, 24 h) [µM]	MIC100 (Proteus mirabilis)	MIC100 (Pseudomonas aeruginosa)	MIC50 (Candida albicans)	MIC50 (Candida parapsilosis)	MIC100 (Salmonella typhimurium; [7])	CC50 at 48 h [2] [µM]	MIC50 (Candida tropicalis)	MIC100 (Candida tropicalis)	MIC50 (Nannizzia gypsea)	MIC50 [3]	MIC100 [3]	MIC100 (Escherichia coli)	MIC50 (Trichophyton tonsurans)	other results
OC(Cn1cncn1)(Cn1cncn1)c1ccc(F)cc1F [FLUCONAZOLE]	inactive	inactive	inactive	inactive	–	–	–	–	–	–	–	–	–	–	–	–	–	–	–	–	MIC50 (Cryptococcus neoformans; [5]): 6530 µM (≈ 2000 µg/mL); MIC50 (Candida tropicalis; ATCC 750, 24 h): 3260 µM (≈ 998 µg/mL)
O=C(N[C@H](CO)[C@H](O)c1ccc([N+](=O)[O-])cc1)C(Cl)Cl [CHLORAMPHENICOL]	–	–	–	–	77.4 (≈ 25 µg/mL)	6030 (≈ 1950 µg/mL)	1510 (≈ 487 µg/mL)	–	–	–	–	–	–	–	–	–	–	–	–	–	MIC50 (Proteus mirabilis; ATCC 25933, 24 h): 24.1 µM (≈ 7.79 µg/mL); MIC (Proteus mirabilis; ATCC 25933, 24 h, read-out: MIC100): 48.3 µM (≈ 15.6 µg/mL); MIC50 (Pseudomonas aeruginosa; ATCC 9027, 24 h): 48.3 µM (≈ 15.6 µg/mL); MIC50 (Bacillus cereus; ATCC 11778, 24 h): 4820 µM (≈ 1560 µg/mL); MIC (Staphylococcus aureus [1]): 12 µM (≈ 3.89 µg/mL); MIC50 (Salmonella typhimurium; [6]): 15.1 µM (≈ 4.88 µg/mL); MIC (Salmonella typhimurium; Salmonella enterica, ATCC 14028, 24 h, read-out: MIC100): 6.03 µM (≈ 1.95 µg/mL); MIC (Escherichia coli; ATCC 25922, 24 h, read-out: MIC100): 12.1 µM (≈ 3.9 µg/mL)
CC(C)=CCC[C@]1(C)[C@@H](CC=C(C)C)C[C@@]2(CC=C(C)C)C(=O)C(C(=O)c3ccc(OC(=O)c4ccccc4)c(OC(=O)c4ccccc4)c3)=C(O)[C@]1(CC=C(C)C)C2=O	inactive	inactive	inactive	inactive	–	1540 (≈ 1250 µg/mL)	48 (≈ 38.9 µg/mL)	inactive	inactive	inactive	inactive	inactive	> 123	inactive	inactive	inactive	inactive	inactive	inactive	inactive	MIC50 (Proteus mirabilis): inactive; MIC50 (Nakaseomyces glabratus): inactive; MIC50 (Pichia kudriavzevii): inactive; MIC100 (Bacillus cereus): inactive; MIC100 (Staphylococcus aureus [1]): inactive; MIC50 (Salmonella typhimurium; [6]): 49.3 µM (≈ 40 µg/mL); MIC100 (Cryptococcus neoformans): inactive; MIC50 (Cryptococcus neoformans; ATCC 90012, 24 h): 49.3 µM (≈ 40 µg/mL); MIC100 (Nannizzia gypsea): inactive; MIC100 (Trichophyton tonsurans): inactive
CC(C)=CCC[C@]1(C)[C@@H](CC=C(C)C)C[C@@]2(CC=C(C)C)C(=O)C(C(=O)c3ccc(OS(C)(=O)=O)c(OS(C)(=O)=O)c3)=C(O)[C@]1(CC=C(C)C)C2=O	inactive	inactive	inactive	inactive	1.65 (≈ 1.25 µg/mL)	51 (≈ 38.7 µg/mL)	205 (≈ 156 µg/mL)	inactive	inactive	inactive	inactive	inactive	> 132	inactive	inactive	inactive	inactive	inactive	inactive	3290 µM (≈ 2500 µg/mL)	MIC50 (Proteus mirabilis): inactive; Ratio (Staphylococcus aureus [4]): 3.66; MIC50 (Pseudomonas aeruginosa): inactive; MIC50 (Pichia kudriavzevii; ATCC 6258, 24 h): 52.7 µM (≈ 40 µg/mL); MIC50 (Bacillus cereus; ATCC 11778, 24 h): 1650 µM (≈ 1250 µg/mL); MIC (Staphylococcus aureus [1]): 3.29 µM (≈ 2.5 µg/mL); MIC50 (Salmonella typhimurium; [7]): inactive; MIC100 (Cryptococcus neoformans): inactive; MIC50 (Cryptococcus neoformans; ATCC 90012, 24 h): 52.7 µM (≈ 40 µg/mL); MIC100 (Nannizzia gypsea): inactive; MIC100 (Trichophyton tonsurans): inactive
CC(C)=CCC[C@]1(C)[C@@H](CC=C(C)C)C[C@@]2(CC=C(C)C)C(=O)C(C(=O)c3ccc(OC(=O)c4ccc(Cl)cc4)c(OC(=O)c4ccc(Cl)cc4)c3)=C(O)[C@]1(CC=C(C)C)C2=O	inactive	inactive	inactive	inactive	45.5 (≈ 40 µg/mL)	177 (≈ 156 µg/mL)	44 (≈ 38.7 µg/mL)	inactive	inactive	inactive	inactive	inactive	> 114	inactive	inactive	inactive	inactive	inactive	inactive	inactive	MIC50 (Nakaseomyces glabratus): inactive; MIC50 (Pseudomonas aeruginosa): inactive; MIC50 (Pichia kudriavzevii): inactive; MIC50 (Bacillus cereus; ATCC 11778, 24 h): 354 µM (≈ 312 µg/mL); MIC100 (Staphylococcus aureus [1]): inactive; MIC50 (Salmonella typhimurium; [8]): 44 µM (≈ 38.7 µg/mL); MIC100 (Cryptococcus neoformans): inactive; MIC50 (Cryptococcus neoformans; ATCC 90012, 24 h): 45.5 µM (≈ 40 µg/mL); MIC100 (Nannizzia gypsea): inactive; MIC100 (Trichophyton tonsurans): inactive
C[C@@H]1[C@H](O)[C@@H](C)/C=C/C=C/C=C/C=C/C=C/C=C/C=C/[C@H](O[C@@H]2O[C@H](C)[C@@H](O)[C@H](N)[C@@H]2O)C[C@@H]2O[C@](O)(C[C@@H](O)C[C@@H](O)[C@H](O)CC[C@@H](O)C[C@@H](O)CC(=O)O[C@H]1C)C[C@H](O)[C@H]2C(=O)O [AMPHOTERICIN B]	–	–	–	–	–	–	–	–	–	–	inactive	–	–	inactive	–	inactive	–	–	–	inactive	MIC50 (Nakaseomyces glabratus): inactive; MIC (Nakaseomyces glabratus; ATCC 90030, 24 h, read-out: MIC100): 0.54 µM (≈ 0.499 µg/mL); MIC50 (Pichia kudriavzevii): inactive; MIC (Pichia kudriavzevii; ATCC 6258, 24 h, read-out: MIC100): 1.08 µM (≈ 0.998 µg/mL); MIC (Candida albicans; ATCC 09548, 24 h, read-out: MIC100): 0.54 µM (≈ 0.499 µg/mL); MIC (Candida parapsilosis; Lodderomyces parapsilosis, ATCC 69548, 24 h, read-out: MIC100): 0.54 µM (≈ 0.499 µg/mL); MIC50 (Cryptococcus neoformans): inactive; MIC (Cryptococcus neoformans; ATCC 90012, 24 h): 1.08 µM (≈ 0.998 µg/mL); MIC (Candida tropicalis; ATCC 750, 24 h, read-out: MIC100): 1.08 µM (≈ 0.998 µg/mL); MIC (Trichophyton tonsurans): 540 µM (≈ 499 µg/mL)
CC(=O)Oc1ccc(C(=O)C2=C(O)[C@]3(CC=C(C)C)C[C@H](CC=C(C)C)[C@@](C)(CCC=C(C)C)[C@](CC=C(C)C)(C2=O)C3=O)cc1OC(C)=O	inactive	inactive	inactive	inactive	0.227 (≈ 0.156 µg/mL)	56 (≈ 38.5 µg/mL)	1820 (≈ 1250 µg/mL)	inactive	inactive	inactive	inactive	inactive	114	inactive	inactive	inactive	inactive	inactive	inactive	–	MIC50 (Proteus mirabilis): inactive; Ratio (Staphylococcus aureus [4]): 3.31; MIC50 (Pseudomonas aeruginosa): inactive; MIC50 (Pichia kudriavzevii; ATCC 6258, 24 h, read-out: MIC50): 3640 µM (≈ 2500 µg/mL); MIC50 (Bacillus cereus): inactive; MIC (Staphylococcus aureus [1]): 3.64 µM (≈ 2.5 µg/mL); MIC50 (Salmonella typhimurium; [7]): inactive; MIC50 (Cryptococcus neoformans; [5]): 56 µM (≈ 38.5 µg/mL); MIC (Cryptococcus neoformans; ATCC 90012, 24 h): 3.64 µM (≈ 2.5 µg/mL); MIC (Trichophyton tonsurans): 3640 µM (≈ 2500 µg/mL)
CC(C)=CCC[C@]1(C)[C@@H](CC=C(C)C)C[C@@]2(CC=C(C)C)C(=O)C(C(=O)c3ccc(OC(=O)OC(C)(C)C)c(O)c3)=C(O)[C@]1(CC=C(C)C)C2=O	inactive	–	inactive	inactive	28.4 (≈ 20 µg/mL)	–	555 (≈ 390 µg/mL)	inactive	inactive	inactive	–	inactive	> 142	inactive	inactive	–	inactive	inactive	inactive	55 µM (≈ 38.7 µg/mL)	MIC50 (Proteus mirabilis): inactive; MIC50 (Nakaseomyces glabratus; ATCC 90030, 24 h): 56.9 µM (≈ 40 µg/mL); MIC50 (Pseudomonas aeruginosa; ATCC 9027, 24 h): 58.2 µM (≈ 40.9 µg/mL); MIC50 (Pichia kudriavzevii; ATCC 6258, 24 h): 56.9 µM (≈ 40 µg/mL); MIC50 (Bacillus cereus; ATCC 11778, 24 h): 1800 µM (≈ 1270 µg/mL); MIC50 (Staphylococcus aureus [1]): 18 µM (≈ 12.7 µg/mL); MIC50 (Salmonella typhimurium; [8]): 57 µM (≈ 40.1 µg/mL); MIC50 (Cryptococcus neoformans; [5]): 555 µM (≈ 390 µg/mL); MIC (Cryptococcus neoformans; ATCC 90012, 24 h): 1.82 µM (≈ 1.28 µg/mL); MIC (Nannizzia gypsea; read-out: MIC100): 28.4 µM (≈ 20 µg/mL); MIC (Trichophyton tonsurans): 1820 µM (≈ 1280 µg/mL)
